# Assay results collected from several papers.
SMILES,tested on,assay,setting,quantity,value
C[C@@H]1[C@H](O)[C@@H](C)/C=C/C=C/C=C/C=C/C=C/C=C/C=C/[C@H](O[C@@H]2O[C@H](C)[C@@H](O)[C@H](N)[C@@H]2O)C[C@@H]2O[C@](O)(C[C@@H](O)C[C@@H](O)[C@H](O)CC[C@@H](O)C[C@@H](O)CC(=O)O[C@H]1C)C[C@H](O)[C@H]2C(=O)O,Leishmania infantum,"parasite growth, MTT",promastigote,EC50,1500 nM
NCCCCC(=O)Nc1ccccc1/N=c1\cc(-c2ccc3c(c2)OCO3)oc2ccccc12,HCT-116,"cell growth or viability, CCK-8",1 µM,inhibition,3.02%
O=C1OC[C@H]2OC(O)[C@H](O)[C@@H](O)[C@@H]2OC(=O)c2cc(O)c(O)c(O)c2-c2c(O)c(O)c3oc(=O)c4c(c(O)c(O)c5oc(=O)c2c3c54)-c2c1cc(O)c(O)c2O (mixture of isomers),Streptococcus mutans,"microbial growth, disc diffusion",500 µg/disc,inhibition zone,15 mm
COc1ccc2/c(=N/c3ccccc3NC(=O)[C@@H](N)CO)cc(-c3ccc4c(c3)OCCO4)oc2c1,HCT-116,"cell growth or viability, CCK-8",1 µM,inhibition,14.7%
CN[C@H](CC(C)C)C(=O)N[C@H]1C(=O)N[C@@H](CC(N)=O)C(=O)N[C@H]2C(=O)N[C@H]3C(=O)N[C@H](C(=O)N[C@H](C(=O)O)c4cc(O)cc(O)c4-c4cc3ccc4O)[C@H](O)c3ccc(c(Cl)c3)Oc3cc2cc(c3O[C@@H]2O[C@H](CO)[C@@H](O)[C@H](O)[C@H]2O[C@H]2C[C@](C)(N)[C@H](O)[C@H](C)O2)Oc2ccc(cc2Cl)[C@H]1O,Streptococcus pyogenes,microbial growth,clinical isolate,MIC90,1 µg/mL
COCCC(=O)Nc1ccccc1/N=c1\cc(-c2ccc3c(c2)OCO3)oc2ccccc12,HCT-116,"cell growth or viability, CCK-8",1 µM,inhibition,7.96%
O=C1O[C@H]2[C@@H]3OC(=O)c4cc(O)c(O)c(O)c4-c4c(O)c(O)c5oc(=O)c6c(c(O)c(O)c7oc(=O)c4c5c76)-c4c(cc(O)c(O)c4O)C(=O)OC[C@H]3OC(O)[C@@H]2OC(=O)c2cc(O)c(O)c(O)c2-c2c1cc(O)c(O)c2O (mixture of isomers),Streptococcus mutans,"microbial killing, broth dilution",,MBC,200 µg/mL
c1ccc(Oc2ccc(Nc3c4c(nc5ccccc35)CCC4)cc2)cc1,Leishmania infantum,"parasite growth, MTT",promastigote,IC50,530 nM
COc1ccc2oc(-c3ccc4nc(N)oc4c3)c/c(=N\c3ccccc3NC(=O)CCN)c2c1,HCT-116,"cell growth or viability, CCK-8",1 µM,inhibition,45.5%
C[C@@H]1O[C@@H](OC[C@H]2O[C@@H](Oc3c(-c4ccc(O)c(O)c4)oc4cc(O)cc(O)c4c3=O)[C@H](O)[C@@H](O)[C@@H]2O)[C@H](O)[C@H](O)[C@H]1O,Streptococcus mutans,"microbial killing, broth dilution",,MBC,400 µg/mL
COc1ccc(NC(=O)NCc2cn(Cc3ccc(C)cc3)nn2)cc1,PC-9,"cell growth or viability, CCK-8","50 µM, 72 h",viability,113%
C[C@H](Nc1ccc2c(c1)OCCn1cc(N3C(=O)OC[C@H]3C(F)F)nc1-2)C(N)=O,KYSE-510,"cell growth or viability, ATP luminescence",5 days,EC50,87.8 nM
Oc1cc(O)c2c(c1)O[C@H](c1cc(O)c(O)c(O)c1)[C@@H](O)C2,Streptococcus mutans,"microbial growth, broth dilution",24 h,MIC,100 µg/mL
C[C@H](N)C(=O)Nc1ccccc1/N=c1\cc(-c2ccc3c(c2)OCCO3)oc2cc(F)ccc12,HCT-116,"cell growth or viability, CCK-8",1 µM,inhibition,5.4%
CC(=O)NC[C@H]1CN(c2ccc(N3CCOCC3)c(F)c2)C(=O)O1,Streptococcus pyogenes,microbial growth,clinical isolate,MIC90,2 µg/mL
Cc1nc(Nc2ncc(C(=O)Nc3c(C)cccc3Cl)s2)cc(N2CC[C@H](O)C2)n1,JVM13,"cell growth or viability, ATP luminescence","10 µM, 72 h",inhibition,32%
O=c1oc2c(O)c(O)cc3c(=O)oc4c(O)c(O)cc1c4c23,Streptococcus mutans,"microbial killing, broth dilution",,MBC,200 µg/mL
CCOc1ccc(Nc2c3c(nc4ccccc24)CCC3)cc1,Leishmania infantum,"parasite growth, MTT",promastigote,IC50,640 nM
